The source made the active and inactive calls. No cut-off for these calls is given here.
Columns and labels:
[1] = molecular target: MAP kinase p38 (Homo sapiens) (UniProt O15264+Q15759+Q16539+P53778); assay: Inhibition of p38 MAPK phosphorylation in human HCC-827 cells at 5 uM after up to 24 hrs by Western blotting; assay type: cell-based
[2] = molecular target: Focal adhesion kinase 1 (Homo sapiens) (UniProt Q05397); assay: Inhibition of constitutive FAK phosphorylation at Tyr861 in human MDA-MB-468 cells at 5 uM measured after 2 hrs by Western blotting
Sequence of Focal adhesion kinase 1 (Homo sapiens) (Q05397 2-1052 limits assumed): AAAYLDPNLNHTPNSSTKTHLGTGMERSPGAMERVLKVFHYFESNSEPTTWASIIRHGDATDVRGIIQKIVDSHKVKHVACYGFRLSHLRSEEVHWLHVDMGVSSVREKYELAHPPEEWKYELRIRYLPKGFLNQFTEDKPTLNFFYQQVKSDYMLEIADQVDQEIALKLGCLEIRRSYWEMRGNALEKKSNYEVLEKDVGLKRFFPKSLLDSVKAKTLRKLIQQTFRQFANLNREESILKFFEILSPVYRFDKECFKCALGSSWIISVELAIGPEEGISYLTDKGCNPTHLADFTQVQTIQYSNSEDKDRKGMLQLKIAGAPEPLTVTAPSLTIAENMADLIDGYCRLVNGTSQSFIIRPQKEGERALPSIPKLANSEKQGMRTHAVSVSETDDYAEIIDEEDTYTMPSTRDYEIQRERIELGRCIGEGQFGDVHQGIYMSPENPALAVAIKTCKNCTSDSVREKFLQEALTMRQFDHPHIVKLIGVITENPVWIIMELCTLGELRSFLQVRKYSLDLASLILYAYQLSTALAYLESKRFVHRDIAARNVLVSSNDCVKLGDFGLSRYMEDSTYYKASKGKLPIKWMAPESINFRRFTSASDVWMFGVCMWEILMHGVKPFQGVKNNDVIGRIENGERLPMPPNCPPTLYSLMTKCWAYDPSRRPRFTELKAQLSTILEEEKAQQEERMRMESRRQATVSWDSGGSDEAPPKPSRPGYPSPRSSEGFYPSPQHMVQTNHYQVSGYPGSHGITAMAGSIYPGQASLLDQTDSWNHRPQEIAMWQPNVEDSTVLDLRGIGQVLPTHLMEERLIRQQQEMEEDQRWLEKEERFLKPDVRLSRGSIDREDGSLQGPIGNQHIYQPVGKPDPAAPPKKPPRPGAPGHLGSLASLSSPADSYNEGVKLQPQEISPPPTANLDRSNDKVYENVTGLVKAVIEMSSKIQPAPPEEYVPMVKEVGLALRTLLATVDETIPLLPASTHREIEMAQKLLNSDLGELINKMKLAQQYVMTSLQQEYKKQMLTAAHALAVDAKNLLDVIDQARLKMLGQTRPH

MDA-MB-468 = assay: Decrease of Bcl-xl gene expression in human MDA-MB-468 cells at 5 uM; assay type: functional, cell-based
[3] = molecular target: G1/S-specific cyclin-D1 (Homo sapiens) (UniProt P24385); assay: Inhibition of Cyclin D1 in human HCC-827 cells at 5 uM after up to 24 hrs by Western blotting; assay type: cell-based
Sequence of G1/S-specific cyclin-D1 (Homo sapiens) (P24385 whole entry, the tested form may be a part): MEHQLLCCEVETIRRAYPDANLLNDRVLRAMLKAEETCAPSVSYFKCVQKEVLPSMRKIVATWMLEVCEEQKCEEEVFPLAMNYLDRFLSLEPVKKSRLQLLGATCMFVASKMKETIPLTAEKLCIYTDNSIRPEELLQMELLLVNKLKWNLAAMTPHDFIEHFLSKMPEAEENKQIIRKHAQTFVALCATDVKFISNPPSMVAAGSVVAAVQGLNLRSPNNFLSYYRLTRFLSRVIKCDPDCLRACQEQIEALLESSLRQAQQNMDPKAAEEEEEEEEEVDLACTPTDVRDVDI

[4] = molecular target: T1, Signal transducer and activator of transcription 3 (Homo sapiens, UniProt P40763); assay: Inhibition of IL6-induced SH2 domain of Stat3 phosphorylation at Tyr705 in human HEY cells up to 10 uM treated 1.5 hrs before IL6 challenge measured after 30 mins by Western blotting; assay type: cell-based
T1 sequence (P40763 whole entry, the tested form may be a part): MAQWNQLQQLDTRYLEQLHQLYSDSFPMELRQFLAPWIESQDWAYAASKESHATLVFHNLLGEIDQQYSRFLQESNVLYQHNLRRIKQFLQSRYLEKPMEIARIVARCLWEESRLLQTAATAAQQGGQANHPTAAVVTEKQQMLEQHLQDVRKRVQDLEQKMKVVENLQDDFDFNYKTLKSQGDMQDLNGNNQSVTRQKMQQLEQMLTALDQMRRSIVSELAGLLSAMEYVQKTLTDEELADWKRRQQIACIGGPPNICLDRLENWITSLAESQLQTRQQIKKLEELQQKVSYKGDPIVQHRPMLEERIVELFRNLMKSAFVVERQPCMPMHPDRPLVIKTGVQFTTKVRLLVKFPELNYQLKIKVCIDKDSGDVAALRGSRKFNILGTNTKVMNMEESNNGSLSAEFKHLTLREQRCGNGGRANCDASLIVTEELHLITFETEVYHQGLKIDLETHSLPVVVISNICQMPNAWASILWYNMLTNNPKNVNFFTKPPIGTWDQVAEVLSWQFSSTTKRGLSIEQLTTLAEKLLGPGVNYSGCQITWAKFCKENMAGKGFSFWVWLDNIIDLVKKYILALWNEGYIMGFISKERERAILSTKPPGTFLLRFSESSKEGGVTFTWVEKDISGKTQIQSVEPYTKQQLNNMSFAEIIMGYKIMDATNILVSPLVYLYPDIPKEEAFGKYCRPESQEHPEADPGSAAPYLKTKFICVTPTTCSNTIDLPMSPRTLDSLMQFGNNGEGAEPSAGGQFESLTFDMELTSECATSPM
Summary of the method: (§1)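 Hey, MeWo and A375 cells (3×10^5/well, RPMI1640, overnight, fresh medium) given increasing prodrug concentrations for 2 h, with IL-6 10 ng/mL during the final 30 min; pStat3 and total Stat3 by Western blot.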

[5] = Cytotoxicity against human SKOV3ip cells after 72 hrs by SRB assay; assay type: functional, cell-based; conditions: SKOV3-ip
Summary of the method: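 Cancer cell lines (MCF-7, SKOV3-ip, HCC-827) dosed daily with prodrug for three days; viability by SRB assay.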

[6] = molecular target: T1, Signal transducer and activator of transcription 3; assay: Inhibition of IL6-induced SH2 domain of Stat3 phosphorylation at Tyr705 in human A375 cells up to 10 uM treated 1.5 hrs before IL6 challenge measured after 30 mins by Western blotting; assay type: cell-based; conditions: A-375; summary of the method: as §1
[7] = molecular target: T1, Signal transducer and activator of transcription 3; assay: Inhibition of SH2 domain of Stat3 phosphorylation at Tyr705 in human HCC-827 cells at 5 uM after 10 mins by Western blotting; assay type: cell-based
Summary of the method: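 HCC-827 NSCLC cells treated with 5 μM prodrug and sampled over a time course from 10 min to 24 h; pStat3 by Western blot.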

[8] = molecular target: T1, Signal transducer and activator of transcription 3; assay: Inhibition of SH2 domain of Stat3 phosphorylation at Tyr705 in human SKOV3-ip cells up to 10 uM by Western blotting

inhibition [1]: inactive | inhibition [2]: inactive | inhibition [3]: inactive | inhibition [4]: Active | inhibition [6]: Active | inhibition [7]: Active | inhibition [8]: Active
SMILES: C/C(=C\C(=O)N[C@H]1CCc2cccc3c2N(C1=O)[C@H](C(=O)N[C@H](C)CCC(N)=O)C3)c1ccc(C(F)(F)P(=O)(OCOC(=O)C(C)(C)C)OCOC(=O)C(C)(C)C)cc1
Activity (MDA-MB-468): inactive | IC50 [5]: > 30 µM
